According to ChEMBL document CHEMBL4613292, “5,6-Dihydroxypyrimidine Scaffold to Target HIV-1 Nucleocapsid Protein” (ACS Med Chem Lett, 2020):
pEC50, pIC50: −log10 of the molar value. Activity calls are given as the source filed them. No cut-off for these calls is given here.

Key:
[1] = (§1) Inhibition of HIV1 Nucleocapsid protein (11 to 55 residues) assessed as reduction in NC-induced cTAR DNA destabilization by measuring intrinsic fluorescence using Alexa488-5'-cTAR-3'-Dabcyl oligonucleotide as substrate at 20 degree C incubated for 15 mins by fluorescence assay; design: species or system Human immunodeficiency virus 1; conditions: for pIC50: read-out: IC50
Outline: (§2)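 Fluorescence NC-inhibition assay following destabilisation of cTAR DNA, the complement of the HIV-1 transactivation response element, dual-labelled with Alexa488 dye and Dabcyl quencher. NC protein at 1 μM, so the lowest measurable IC50 is 0.5 μM.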

[2] = molecular target: Human immunodeficiency virus type 1 integrase (Human immunodeficiency virus 1) (UniProt Q7ZJM1); test: Inhibition of wild type recombinant HIV1 His6-tagged integrase expressed in Escherichia coli BL21 using 18 nucleotide 3'-biotin labeled DNA acceptor as substrate upto 10 uM preincubated for 1 hr followed by substrate addition and further incubated for 90 mins in presence of recombinant LEDGF/p75 by HTRF assay
Sequence of Human immunodeficiency virus type 1 integrase (Human immunodeficiency virus 1) (Q7ZJM1 as listed by the source): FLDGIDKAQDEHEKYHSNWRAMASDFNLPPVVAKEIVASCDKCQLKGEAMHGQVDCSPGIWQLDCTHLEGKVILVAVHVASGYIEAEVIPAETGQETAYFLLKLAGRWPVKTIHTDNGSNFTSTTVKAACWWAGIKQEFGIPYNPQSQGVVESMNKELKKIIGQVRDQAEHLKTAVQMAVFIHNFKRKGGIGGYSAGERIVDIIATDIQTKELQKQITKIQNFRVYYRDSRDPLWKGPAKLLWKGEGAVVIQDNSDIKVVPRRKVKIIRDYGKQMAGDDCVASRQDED

[3] = Oral bioavailability in C57BL/6 mouse at 5 mg/kg administered as single dose measured up to 24 hrs by LC-MS/MS analysis; assay type: ADME, organism-based; conditions: in vivo
Outline: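 C57BL/6 mice were dosed 5 mg/kg orally, with a 2 mg/kg iv reference arm. Plasma was sampled at eight time points up to 24 h.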

[4] = Volume of distribution at steady state in C57BL/6 mouse at 2 mg/kg, iv or 5 mg/kg, po administered as single dose measured up to 24 hrs by LC-MS/MS analysis; assay type: ADME, organism-based; conditions: in vivo, read-out: Vdss
[5] = molecular target: Voltage-gated inwardly rectifying potassium channel KCNH2 (Homo sapiens, UniProt Q12809); test: Displacement of Tracer Red from human ERG measured after 4 hrs by fluorescence polarization assay
Sequence of Voltage-gated inwardly rectifying potassium channel KCNH2 (Q12809 whole entry): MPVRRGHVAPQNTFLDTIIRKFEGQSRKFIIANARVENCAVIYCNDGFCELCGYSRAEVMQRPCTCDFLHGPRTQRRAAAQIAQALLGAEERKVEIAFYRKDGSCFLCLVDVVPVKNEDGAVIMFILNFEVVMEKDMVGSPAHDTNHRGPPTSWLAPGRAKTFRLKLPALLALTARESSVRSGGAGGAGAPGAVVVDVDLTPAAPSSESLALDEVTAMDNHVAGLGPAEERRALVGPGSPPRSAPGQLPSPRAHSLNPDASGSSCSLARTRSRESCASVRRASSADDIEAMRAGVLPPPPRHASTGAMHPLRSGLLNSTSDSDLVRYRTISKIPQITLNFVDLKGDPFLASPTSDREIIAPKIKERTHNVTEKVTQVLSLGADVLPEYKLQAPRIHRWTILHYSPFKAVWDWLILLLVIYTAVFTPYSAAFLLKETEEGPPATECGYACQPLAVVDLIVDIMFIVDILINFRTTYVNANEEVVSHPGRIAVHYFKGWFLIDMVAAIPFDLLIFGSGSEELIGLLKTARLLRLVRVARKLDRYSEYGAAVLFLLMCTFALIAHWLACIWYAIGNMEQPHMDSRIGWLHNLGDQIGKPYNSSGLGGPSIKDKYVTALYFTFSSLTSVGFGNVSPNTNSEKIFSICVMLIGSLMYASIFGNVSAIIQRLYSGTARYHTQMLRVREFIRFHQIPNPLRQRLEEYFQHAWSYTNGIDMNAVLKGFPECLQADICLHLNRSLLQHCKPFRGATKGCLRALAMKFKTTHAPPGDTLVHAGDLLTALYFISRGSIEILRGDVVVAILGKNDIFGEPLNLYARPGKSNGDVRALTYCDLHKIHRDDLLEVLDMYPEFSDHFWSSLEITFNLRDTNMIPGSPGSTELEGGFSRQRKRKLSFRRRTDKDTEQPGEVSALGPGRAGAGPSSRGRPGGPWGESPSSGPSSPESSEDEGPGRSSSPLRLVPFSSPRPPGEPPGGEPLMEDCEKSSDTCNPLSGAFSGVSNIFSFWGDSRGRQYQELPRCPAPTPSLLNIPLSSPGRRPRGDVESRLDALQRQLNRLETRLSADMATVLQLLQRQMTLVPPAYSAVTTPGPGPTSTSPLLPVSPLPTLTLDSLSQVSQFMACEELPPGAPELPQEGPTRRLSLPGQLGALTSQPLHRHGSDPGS

[6] = Clearance in C57BL/6 mouse at 2 mg/kg, iv or 5 mg/kg, po administered as single dose measured up to 24 hrs by LC-MS/MS analysis; assay type: ADME, organism-based; conditions: in vivo
Cytochrome P450 3A4 = Cytochrome P450 3A4 (Homo sapiens, UniProt P08684); test: Inhibition of human microsomal CYP3A4 expressed in baculovirus infected insect cells using luciferin-IPA as substrate preincubated with enzyme/substrate mixture for 30 mins followed by further incubation with NADPH for 30 mins by CYP450 luciferase Glo assay; assay type: ADME
Sequence of Cytochrome P450 3A4 (P08684 whole entry): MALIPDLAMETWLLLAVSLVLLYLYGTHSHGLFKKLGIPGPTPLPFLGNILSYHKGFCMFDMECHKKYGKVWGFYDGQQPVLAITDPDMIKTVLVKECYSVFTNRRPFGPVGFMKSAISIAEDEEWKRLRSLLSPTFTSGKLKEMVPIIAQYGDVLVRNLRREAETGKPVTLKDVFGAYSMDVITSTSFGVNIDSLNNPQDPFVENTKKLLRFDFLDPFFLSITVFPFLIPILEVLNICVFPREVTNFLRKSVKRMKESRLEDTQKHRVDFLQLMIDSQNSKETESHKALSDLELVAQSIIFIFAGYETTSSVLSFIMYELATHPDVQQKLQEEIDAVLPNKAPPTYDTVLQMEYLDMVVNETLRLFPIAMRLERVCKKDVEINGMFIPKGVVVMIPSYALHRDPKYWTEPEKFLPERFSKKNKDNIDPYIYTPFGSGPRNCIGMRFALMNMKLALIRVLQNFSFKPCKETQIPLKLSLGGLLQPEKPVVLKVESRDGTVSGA

[7] = (§3) Selectivity index, ratio of CC50 for human HeLa cells assessed as reduction in cell viability to EC50 for wild-type HIV1 NL4-3 infected in human TZM-bl cells infected with supernatants from virus-infected human MT2 cells treated with compound for 48 to 72 hrs assessed as reduction in viral replication after 2 days by bright Glo-luciferase reporter gene assay based BiCycle assay; assay type: toxicity; conditions: read-out: Ratio CC50/EC50
Outline: (§4)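 Selectivity index is CC50 from the respective cytotoxicity assay (HeLa or PBMC) divided by EC50 from the two-round MT-2/TZM-bl NL4-3 assay.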

[8] = test system: Human immunodeficiency virus 1; test: Antiviral activity against NRTI-resistant HIV1 7401; assay type: functional, organism-based; conditions: Human immunodeficiency virus 1, 7401
[9] = test system: Human immunodeficiency virus 1; test: as §3, with “Antiviral activity against” for “Selectivity index, ratio of CC50 for human HeLa cells assessed as reduction in cell viability to EC50 for”; assay type: functional, organism-based; conditions: Human immunodeficiency virus 1, NL4-3, TZM
Outline: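 Two-round cell assay over the full replication cycle: MT-2 T cells are infected with wild-type reference strain NL4-3 in the first round, and reporter TZM-bl cells are infected in the second round. Values are given as mean ± deviation.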

[10] = test system: Human immunodeficiency virus 1; test: as §1, with “Ratio” for “Inhibition”, “of IC50 for NRTI-resistant HIV1 7401 Nucleocapsid protein (11 to 55 residues) using Alexa488-5'-cTAR-3'-Dabcyl oligonucleotide as substrate to IC50 for” for “of”
[11] = test system: Human immunodeficiency virus 1; test: as §1, with “Ratio” for “Inhibition”, “of IC50 for INI-resistant HIV1 11845 Nucleocapsid protein (11 to 55 residues) using Alexa488-5'-cTAR-3'-Dabcyl oligonucleotide as substrate to IC50 for” for “of”
[12] = Half life in human hepatocytes at 3 uM by LC-MS/MS analysis; assay type: ADME, cell-based, Hepatocyte
[13] = Half life in C57BL/6 mouse at 2 mg/kg, iv or 5 mg/kg, po administered as single dose measured up to 24 hrs by LC-MS/MS analysis; assay type: ADME, organism-based; conditions: in vivo
Cytochrome P450 1A2 = molecular target: T1, Cytochrome P450 1A2 (Homo sapiens, UniProt P05177); test: Inhibition of human microsomal CYP1A2 expressed in baculovirus infected insect cells using luciferin-1A2 as substrate preincubated with enzyme-substrate mixture for 30 mins followed by further incubation with NADPH for 30 mins by CYP450 luciferase Glo assay; assay type: ADME
T1 sequence (P05177 whole entry): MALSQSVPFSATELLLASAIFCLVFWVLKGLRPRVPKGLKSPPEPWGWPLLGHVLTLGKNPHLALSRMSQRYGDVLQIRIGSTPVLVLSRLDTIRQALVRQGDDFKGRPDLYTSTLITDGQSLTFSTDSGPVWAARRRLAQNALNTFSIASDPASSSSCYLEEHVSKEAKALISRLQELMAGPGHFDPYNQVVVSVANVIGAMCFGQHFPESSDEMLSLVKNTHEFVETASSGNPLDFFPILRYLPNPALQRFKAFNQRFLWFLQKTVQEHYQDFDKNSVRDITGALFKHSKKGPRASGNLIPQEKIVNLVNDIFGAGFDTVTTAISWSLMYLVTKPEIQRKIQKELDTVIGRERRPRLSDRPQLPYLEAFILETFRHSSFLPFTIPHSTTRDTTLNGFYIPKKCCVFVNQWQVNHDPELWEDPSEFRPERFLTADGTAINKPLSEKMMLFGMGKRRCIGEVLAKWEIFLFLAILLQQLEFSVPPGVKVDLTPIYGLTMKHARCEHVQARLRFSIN

[14] = Half life in mouse hepatocytes at 3 uM by LC-MS/MS analysis; assay type: ADME, cell-based, Hepatocyte
[15] = Half life in mouse plasma at 3 uM by LC-MS/MS analysis; assay type: ADME, cell-free
[16] = test system: Human immunodeficiency virus 1; test: Antiviral activity against PI-resistant HIV1 11808; assay type: functional, organism-based; conditions: Human immunodeficiency virus 1, 11808
[17] = Cytotoxicity against phytohemagglutinin and interleukin-2-stimulated human PBMC cells assessed as reduction in cell viability measured after 7 days by MTS assay; assay type: cell-based
[18] = test system: Human immunodeficiency virus 1; test: as §1, with “Ratio” for “Inhibition”, “of IC50 for PI-resistant HIV1 11808 Nucleocapsid protein (11 to 55 residues) using Alexa488-5'-cTAR-3'-Dabcyl oligonucleotide as substrate to IC50 for” for “of”
Cytochrome P450 2D6 = Cytochrome P450 2D6 (Homo sapiens, UniProt P10635); test: Inhibition of human microsomal CYP2D6 expressed in baculovirus infected insect cells using luciferin-ME as substrate preincubated with enzyme/substrate mixture for 30 mins followed by further incubation with NADPH for 30 mins by CYP450 luciferase Glo assay; assay type: ADME
Sequence of Cytochrome P450 2D6 (P10635 whole entry, the tested form may be a part): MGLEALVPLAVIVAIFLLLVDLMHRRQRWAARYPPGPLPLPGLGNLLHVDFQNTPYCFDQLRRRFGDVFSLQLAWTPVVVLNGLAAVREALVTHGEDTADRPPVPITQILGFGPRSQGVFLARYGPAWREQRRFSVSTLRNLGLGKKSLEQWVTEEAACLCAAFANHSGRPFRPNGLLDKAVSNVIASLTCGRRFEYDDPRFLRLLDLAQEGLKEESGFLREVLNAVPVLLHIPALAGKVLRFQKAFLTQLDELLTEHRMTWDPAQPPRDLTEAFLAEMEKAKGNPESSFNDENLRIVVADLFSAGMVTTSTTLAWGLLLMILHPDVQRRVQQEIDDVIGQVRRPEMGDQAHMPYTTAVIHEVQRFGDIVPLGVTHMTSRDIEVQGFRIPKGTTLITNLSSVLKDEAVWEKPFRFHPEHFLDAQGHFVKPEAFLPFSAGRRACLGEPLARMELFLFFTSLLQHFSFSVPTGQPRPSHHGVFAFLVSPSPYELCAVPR

[19] = test system: Human immunodeficiency virus 1; test: as §1, with “Ratio” for “Inhibition”, “of IC50 for NNRTI-resistant HIV1 12231 Nucleocapsid protein (11 to 55 residues) using Alexa488-5'-cTAR-3'-Dabcyl oligonucleotide as substrate to IC50 for” for “of”
[20] = Cytotoxicity against human HeLa cells assessed as reduction in cell viability; assay type: cell-based
[21] = test system: Human immunodeficiency virus 1; test: Antiviral activity against INI-resistant HIV1 11845; assay type: functional, organism-based; conditions: Human immunodeficiency virus 1, 11845
[22] = Selectivity index, ratio of CC50 for human PBMC cells stimulated with phytohemagglutinin and interleukin-2 assessed as reduction in cell viability measured after 7 days by MTS assay to EC50 for wild-type HIV1 NL4-3 infected in human TZM-bl cells infected with supernatants from virus-infected human MT2 cells treated with compound for 48 to 72 hrs assessed as reduction in viral replication after 2 days by bright Glo-luciferase reporter gene assay based BiCycle assay; assay type: toxicity; conditions: read-out: Ratio CC50/EC50; outline: as §4
[23] = test system: Human immunodeficiency virus 1; test: Antiviral activity against NNRTI-resistant HIV1 12231; assay type: functional, organism-based; conditions: Human immunodeficiency virus 1, 12231
[24] = Half life in human plasma at 3 uM by LC-MS/MS analysis; assay type: ADME, cell-free
[25] = test system: Human immunodeficiency virus 1; test: as §1; outline: as §2

## O=C(NCC1CCCCC1)c1nc(-c2ccccc2)nc(O)c1O
[1]
  IC50: Not Active

## O=C(NCC1CCCCC1)c1nc(-c2ccncc2)nc(O)c1O
[1]
  IC50: Not Active

## CN(CC1CCCCC1)C(=O)c1nc(-c2ccccn2)nc(O)c1O
[1]
  IC50: Not Active

## C[C@@H](NC(=O)c1nc(-c2nccc3ccccc23)nc(O)c1O)C1CCCCC1
[2]
  inhibition: inactive
[3]
  bioavailability: 26%
[4]
  Vd: 0.8 L/kg
[5]
  pIC50: < 4.52
[6]
  clearance: 30.2 mL/min/kg
[1]
  pIC50: 5.40
Cytochrome P450 3A4
  pIC50: < 4.52
[7]
  selectivity ratio: 21
[8]
  pEC50: 6.89
[9]
  pEC50: 7.00
[10]
  Ratio IC50: 1.3
[11]
  Ratio IC50: 0.9
[12]
  half-life at 3 µM: 2.6 h
[13]
  half-life: 1.1 h
Cytochrome P450 1A2
  pIC50: < 4.52
[14]
  half-life at 3 µM: 1.7 h
[15]
  half-life at 3 µM: 3.7 h
[16]
  pEC50: 6.80
[17]
  CC50 at 168 h: 5 µM
[18]
  Ratio IC50: 1.6
Cytochrome P450 2D6
  pIC50: < 4.52
[19]
  Ratio IC50: 2
[20]
  CC50: 2.1 µM
[21]
  pEC50: 7.05
[22]
  selectivity ratio at 7 days: 50
[23]
  pEC50: 6.68

## C[C@H](NC(=O)c1nc(-c2ccccn2)nc(O)c1O)C1CCCCC1
[1]
  pIC50: 4.33
[7]
  selectivity ratio: 3
[9]
  pEC50: 6.70
[17]
  CC50 at 168 h: 2.4 µM
[20]
  CC50: 0.6 µM
[22]
  selectivity ratio at 7 days: 12

## C[C@@H](NC(=O)c1nc(-c2ccc(C(F)(F)F)cn2)nc(O)c1O)C1CCCCC1
[1]
  pIC50: 4.64

## C[C@@H](NC(=O)c1nc(-c2cc(C(F)(F)F)ccn2)nc(O)c1O)C1CCCCC1
[5]
  pIC50: < 4.52
[1]
  pIC50: 4.92
Cytochrome P450 3A4
  pIC50: < 4.52
[7]
  selectivity ratio: 15
[9]
  pEC50: 6.40
[24]
  half-life at 3 µM: > 1 h
[12]
  half-life at 3 µM: > 4 h
Cytochrome P450 1A2
  pIC50: < 4.52
[14]
  half-life at 3 µM: 2.4 h
[15]
  half-life at 3 µM: > 1 h
[17]
  CC50 at 168 h: 1.1 µM
Cytochrome P450 2D6
  pIC50: < 4.52
[20]
  CC50: 6 µM
[22]
  selectivity ratio at 7 days: 3

## CC(Cc1nc(-c2ccc(O)c(O)c2)cs1)n1cc(Cl)cn1 (stereo unspecified)
[1]
  pIC50: 3.96

## O=C(NCC1CCCCC1)c1nc(CCc2ccccc2)nc(O)c1O
[1]
  IC50: Not Active

## Cc1cccnc1-c1nc(O)c(O)c(C(=O)N[C@H](C)C2CCCCC2)n1
[1]
  pIC50: 4.68

## Cc1ccc(-c2nc(O)c(O)c(C(=O)N[C@H](C)C3CCCCC3)n2)nc1
[25]
  IC40: 20 µM

## Cc1cccc(-c2nc(O)c(O)c(C(=O)N[C@H](C)C3CCCCC3)n2)n1
[1]
  pIC50: 4.70

## CC(Cc1ccc(O)c(O)c1)C(C)Cc1ccc(O)c(O)c1 (stereo unspecified) [NORDIHYDROGUAIARETIC ACID]
[1]
  pIC50: 4.59
